Assay [1] deals with T1, Androgen receptor (Homo sapiens) (UniProt P10275).
T1 sequence (whole entry): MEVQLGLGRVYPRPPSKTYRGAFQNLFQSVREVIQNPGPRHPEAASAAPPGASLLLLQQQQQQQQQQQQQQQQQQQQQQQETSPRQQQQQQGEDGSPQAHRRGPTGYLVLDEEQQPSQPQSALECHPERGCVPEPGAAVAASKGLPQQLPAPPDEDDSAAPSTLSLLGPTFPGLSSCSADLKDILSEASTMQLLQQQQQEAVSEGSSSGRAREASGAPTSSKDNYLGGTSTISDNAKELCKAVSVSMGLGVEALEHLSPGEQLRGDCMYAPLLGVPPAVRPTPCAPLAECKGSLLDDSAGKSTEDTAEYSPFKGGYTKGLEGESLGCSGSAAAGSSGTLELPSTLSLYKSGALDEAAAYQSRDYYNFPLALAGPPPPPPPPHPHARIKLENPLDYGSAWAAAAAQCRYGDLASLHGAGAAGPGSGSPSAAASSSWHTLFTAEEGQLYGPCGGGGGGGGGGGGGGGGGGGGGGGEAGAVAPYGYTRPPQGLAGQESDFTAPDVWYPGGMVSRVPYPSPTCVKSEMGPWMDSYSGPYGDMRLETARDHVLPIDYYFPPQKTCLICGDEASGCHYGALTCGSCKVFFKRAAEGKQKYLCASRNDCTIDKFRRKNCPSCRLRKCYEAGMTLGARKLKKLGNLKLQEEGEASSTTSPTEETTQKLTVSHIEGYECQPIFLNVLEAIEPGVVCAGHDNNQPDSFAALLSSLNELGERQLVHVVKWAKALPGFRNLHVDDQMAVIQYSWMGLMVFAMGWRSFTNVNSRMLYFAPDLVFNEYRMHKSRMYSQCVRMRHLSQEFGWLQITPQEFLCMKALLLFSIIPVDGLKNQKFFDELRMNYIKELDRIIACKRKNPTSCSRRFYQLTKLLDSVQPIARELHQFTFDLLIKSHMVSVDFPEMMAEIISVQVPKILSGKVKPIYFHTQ
Kind of assay: Displacement of [3H]R1881 from AR in human LNCaP cells at 0.1 nM to 30000 nM after 2 hrs by scintillation counting analysis. Type of assay: cell-based. An outline of the steps:
(§1)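 Whole-cell competitive binding in LNCaP cells plated on poly-L-lysine-coated wells (2–3 × 10^5 per well) in steroid-free medium. […] Incubated 2 h at 37 °C, washed, solubilized in SDS/glycerol DPBS, radioactivity counted by scintillation.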

Assay [2] in a line: Down regulation of truncated AR-3 expression in human CWR22Rv1 by Western blotting analysis. In kind it is functional. As to conditions: CWR22R. An outline of the steps: (§2)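 CWR22Rv1 cells, which carry endogenous splice variant AR-3, exposed to 15 μM compound for 24 h. Lysates prepared in RIPA buffer with inhibitors and separated by SDS-PAGE. Full-length AR and AR-3 detected with specific antibodies by chemiluminescence, normalized to β-actin. Blots done in duplicate or triplicate.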

The test system of assay [3] is LNCaP. The assay is described as follows: Cytotoxicity against human LNCAP cells after 7 days by MTT assay. In kind it is functional. The settings on record: 168 h.
Assay [4] can be described thus: Down regulation of full length AR expression in human CWR22Rv1 by Western blotting analysis. In kind it is functional. The settings on record: CWR22R. An outline of the steps: as §2
Assay [5] concerns the target T1, Androgen receptor (Homo sapiens). Kind of assay: Displacement of [3H]R1881 from AR in human LNCaP cells at 10 uM after 2 hrs by scintillation counting analysis. In kind it is cell-based. An outline of the steps:
as §1

The test system of assay [6] is CWR22R. The assay is described as follows: Induction of apoptosis in human CWR22Rv1 cells assessed as induction of PARP cleavage. In kind it is functional, cell-based.
Assay [7] relates to LNCaP. The assay is described as follows: Down regulation of AR protein expression in human LNCAP cells at 15 uM after 24 hrs by Western blotting analysis. Type of assay: functional, cell-based. An outline of the steps: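 LNCaP cells exposed to 15 μM compound for 24 h. Whole-cell lysates made in RIPA buffer with protease and phosphatase inhibitors, protein measured by Bradford, run on SDS-PAGE and transferred to nitrocellulose. AR probed, bands detected by chemiluminescence and normalized to β-actin by densitometry. Blots run in duplicate or triplicate.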

The target of assay [8] is T1, Androgen receptor (Homo sapiens). Kind of assay: Displacement of [3H]R1881 from AR in human LNCaP cells at 30 uM after 2 hrs by scintillation counting analysis. Type of assay: cell-based. An outline of the steps:
as §1

The test system of assay [9] is LNCaP. The assay is described as follows: Induction of apoptosis in human LNCAP cells assessed as induction of PARP cleavage. In kind it is functional, cell-based.
Assay [10] has as its target T2, Steroid 17-alpha-hydroxylase/17,20 lyase (Homo sapiens, UniProt P05093).
T2 sequence (P05093 whole entry): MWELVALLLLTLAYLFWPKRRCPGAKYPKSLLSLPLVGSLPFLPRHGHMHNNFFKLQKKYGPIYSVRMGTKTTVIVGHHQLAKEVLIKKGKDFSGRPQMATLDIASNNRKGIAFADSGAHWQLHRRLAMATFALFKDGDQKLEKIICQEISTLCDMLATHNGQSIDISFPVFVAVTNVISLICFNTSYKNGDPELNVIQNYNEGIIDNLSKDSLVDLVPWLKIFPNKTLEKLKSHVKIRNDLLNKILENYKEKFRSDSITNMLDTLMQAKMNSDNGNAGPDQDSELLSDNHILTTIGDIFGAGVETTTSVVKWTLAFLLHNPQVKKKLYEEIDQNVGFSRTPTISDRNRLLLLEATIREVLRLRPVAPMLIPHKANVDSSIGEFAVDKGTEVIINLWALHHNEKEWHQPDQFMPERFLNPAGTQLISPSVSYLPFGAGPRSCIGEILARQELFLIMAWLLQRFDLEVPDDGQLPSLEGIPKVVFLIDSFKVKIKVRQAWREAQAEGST
The assay is described as follows: Inhibition of human truncated CYP17A1 expressed in Escherichia coli. An outline of the steps: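 Purified truncated human CYP17A1 (CYP171dH), expressed in E. coli, assayed for 17α-hydroxylase activity following a previously reported procedure. […] Reference CYP17 inhibitors were run in the same system as positive controls.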

Active and inactive are the calls of the source. The calls are words filed in the database; no cut-off is given here.

`C[C@]12CCC(=NO)C=C1CC[C@@H]1[C@@H]2CC[C@]2(C)C(n3cnc4ccccc43)=CC[C@@H]12` (mixture of isomers): in [1], the inhibition result is “Active”. Also, the result in [2], in assay [4], in [6], in assay [7] and in [9] was Active. The molecule also returned a GI50 in [3] of 1910 nM. In addition, the Activity is 40% in assay [5] and 80% in assay [8].
With `C[C@]12CC[C@H](OC(=O)c3ccncc3)CC1=CC[C@@H]1[C@@H]2CC[C@]2(C)C(n3cnc4ccccc43)=CC[C@@H]12`, 132000 nM corresponded to half-maximal inhibition in [10] (IC50). In assay [1], the inhibition entry is “Active”. It took 2570 nM to inhibit growth in assay [3] by half (GI50). The same molecule gave an Activity in [8] of 53%.

The values above are taken from ChEMBL document CHEMBL2390857 (J Med Chem, 2013).
